Results from paper PMC4102938 (British Journal of Cancer, 2014).

How the values were obtained:
CRM1 [1] = assay: Immunoblot of CRM1 protein in treated cells; assay type: cell-based, human; details: H1975 cell lysate, KPT-330 10–1000 nM, 24 h
Method in brief: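 H1975 cells were treated 24 h with test compound at 0, 10, 100 or 1000 nM. Whole-cell lysates were prepared with a mammalian lysis reagent, protein was measured by BCA, and samples were run on SDS-PAGE and blotted to PVDF. Membranes were blocked 1 h in TBS/5% milk/0.5% Tween 20, incubated with primary antibody overnight at 4 °C, then HRP secondary for 1 h at room temperature. Detection was by chemiluminescence, with β-actin as reference and densitometry of bands.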

[2] = Body weight of treated mice; assay type: in vivo; details: NOD/SCID mice, oral 10 mg kg^−1 thrice weekly for 4 weeks
[3] = tested on: H1975 cells stably carrying scramble vector; assay: MTT growth assay, scrambled shRNA control cells; assay type: cell-based, human
Method in brief: (§1)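 H1975 cells stably carrying a CRM1-targeting or scrambled shRNA were used, made by pLKO.1 lentiviral infection with polybrene for 16 h and puromycin selection for 3 days starting 2 days post-infection. Cells were cultured 72 h across a cisplatin series up to 10 μg ml−1. Growth was measured by MTT and IC50 derived. Data are three experiments in triplicate, mean±s.d.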

CRM1 [4] = assay: Quantitative RT-PCR of CRM1 mRNA in treated cells; assay type: cell-based, human; details: H1975, KPT-330 10–1000 nM, 24 h
Method in brief: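 H1975 cells were exposed for 24 h to test compound at 0, 10, 100 or 1000 nM. CRM1 mRNA was quantified by quantitative RT–PCR; experiments were done in triplicate and reported as mean±s.d.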

six NSCLC cell lines = assay: Apoptosis, annexin V/propidium iodide flow cytometry, six lines; assay type: cell-based, human; details: range over six NSCLC cell lines, 24 h
Method in brief: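 Cells seeded at 50% confluency, incubated overnight, then given fresh medium with diluent control or test compound (1, 10, 100, 1000 nM) for 24 h. Cells were PBS-washed, trypsinized, resuspended in annexin-binding buffer at 1 × 10^6 cells per ml, and stained with annexin V plus propidium iodide. Analysed by flow cytometry; read-out is the percent annexin V/PI co-positive cells.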

[5] = tested on: H1975 cells stably carrying shp73; assay: MTT growth assay, p73-knockdown cells; assay type: cell-based; details: Homo sapiens, NCI-H1975, 72 h
Method in brief: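 H1975 cells stably carrying a p73-targeting or scrambled shRNA were used, made by pLKO.1 lentiviral infection with polybrene for 16 h and puromycin selection for 3 days beginning 2 days after infection. Cells were cultured 3 days with test compound at 0, 1, 3, 10, 30, 100, 320 or 1000 nM. Growth was measured by MTT and IC50 derived. Data are three experiments in triplicate, mean±s.d.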

11 NSCLC cell lines = assay: MTT proliferation assay, 72 h, whole panel; assay type: cell-based; details: Homo sapiens, read-out: calculated IC50 values, range
Method in brief: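 Eleven NSCLC lines (STR-verified) were grown in RPMI 1640 with 10% FBS and penicillin/streptomycin at 37 °C, 5% CO2. Cells were plated at 3 × 10^3 per well and exposed for 72 h to test compound at 0, 0.1, 1, 10, 100 or 1000 nM. Viability was read by MTT absorbance at 570 nm, and IC50 was taken from fitted dose-response curves.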

H1975 NSCLC xenografts [6] = assay: H1975 NSCLC xenograft tumour growth; assay type: in vivo; details: NOD/SCID mice, oral 10 mg kg^−1 thrice weekly for 4 weeks
Method in brief: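 Seven-week-old male NOD/SCID mice were injected subcutaneously in both flanks with H1975 cells (1.0 × 10^7) in matrigel. Mice were randomised into two groups of five and dosed orally three times weekly for 4 weeks with vehicle (0.6% w/v aqueous Pluronic F-68) or test compound (10 mg kg−1), with Nutri-Cal given during therapy. Calipers were used three times weekly; volume = width² × length/2. Tumour weights were taken after 28 days.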

H1975 NSCLC xenografts [7] = assay: Immunohistochemistry of xenograft tumours; assay type: in vivo, NOD/SCID mice; details: end of treatment, 10 mg kg^−1 thrice weekly × 4 weeks
Method in brief: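 At the end of the 28-day oral dosing, H1975 xenograft tumours were formalin-fixed, paraffin-embedded and cut at 5.0 μm. Peroxidase was quenched with 3% H2O2, sections blocked 1 h at room temperature in PBS with 3% normal serum, then probed overnight at 4 °C for Ki-67 or TUNEL. Detection used biotinylated secondary (1:200) plus avidin–biotin peroxidase. Three random ×200 fields were scored, counting 100 cells in triplicate; positives are given as % of total cells.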

[8] = Peripheral blood analysis after 28-day treatment; assay type: in vivo, NOD/SCID mice
Method in brief: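 H1975-xenografted male NOD/SCID mice (five per group) were given vehicle (0.6% w/v aqueous Pluronic F-68) or test compound orally, 10 mg kg−1 three times weekly for 4 weeks. After the 28-day treatment, peripheral blood was analysed for white cells, neutrophils, platelets and haematocrit, and serum for albumin, alkaline phosphatase, ALT and creatinine.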

PC14 cells, shp73 = assay: MTT growth assay, transient p73 silencing; assay type: cell-based; details: Homo sapiens, PC-14
[9] = tested on: six NSCLC cell lines (A549, H460, H1975, PC14, H1299, and H23); assay: Cell cycle analysis by propidium iodide flow cytometry, six lines; assay type: cell-based, human; details: range over six NSCLC cell lines, 1 μM, 24 h
Method in brief: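 A549, H460, H1975, PC14, H1299 and H23 were seeded at 50% confluency, left overnight, then exposed for 24 h to test compound (1 μM) or diluent control. DNA content was stained with propidium iodide, and cell-cycle phase distribution was determined by flow cytometry.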

[10] = tested on: PC14 cells, scramble vector control; assay: MTT growth assay, transient scramble control; assay type: cell-based; details: Homo sapiens, PC-14
CRM1 [11] = details: 24 h of incubation; ref Sun et al (2013); cited from earlier work
[12] = tested on: H1975 cells stably containing shCRM1; assay: MTT growth assay, CRM1-knockdown cells; assay type: cell-based, human; details: H1975 shCRM1, cisplatin 72 h
Method in brief: as §1

**Q.** Which “protein levels of CRM1 (western blot)” value (CRM1 [1]) does the source give for O=C(/C=C\n1cnc(-c2cc(C(F)(F)F)cc(C(F)(F)F)c2)n1)NNc1cnccn1 [KPT-330] here?
**A.** Its value is “dose-dependent decrease”.

**Q.** What about the “effect on body weight compared with the vehicle group” value [2] of the same compound?
**A.** Its value is “did not have a significant effect”.

**Q.** And the “mean relative body weight compared with mean starting weight” value [2]?
**A.** Its value is 105%.

**Q.** What about the IC50 ([3]; Homo sapiens, NCI-H1975, 72 h) of the same compound?
**A.** The IC50 was 0.098 µM.

**Q.** And the “CRM1 mRNA levels” value (CRM1 [4])?
**A.** The value was “no significant change”.

**Q.** What about the “range of apoptosis induced (annexin V/propidium iodide co-positive cells)” value (six NSCLC cell lines) of the same compound?
**A.** Its value is 22–54%.

**Q.** What about the IC50 [5] of the same compound?
**A.** Its IC50 is > 1 µM.

**Q.** What about the IC50 (11 NSCLC cell lines) of the same compound?
**A.** Its IC50 is 0.025 to 0.995 µM.

**Q.** What about the “tumour growth compared with vehicle-treated controls” value (H1975 NSCLC xenografts [6]) of the same compound?
**A.** The value was “mark inhibition”.

**Q.** What about the “Ki-67-positive cells in tumour tissue” value (H1975 NSCLC xenografts [7]) of the same compound?
**A.** The value was “decreased”.

**Q.** And the “percent of TUNEL-positive cells in tumour tissue” value (H1975 NSCLC xenografts [7])?
**A.** Its value is “increased”.

**Q.** And the Neut ([8]; NOD/SCID mice, 10 mg kg^−1 thrice weekly × 4 weeks, mean±s.d., range 0.15–7.9)?
**A.** The Neut was 1.26±0.5 × 1000 per μl.

**Q.** And the CREAT ([8]; NOD/SCID mice, 10 mg kg^−1 thrice weekly × 4 weeks, mean±s.d., range 0.2–0.9)?
**A.** Its CREAT is 0.062 ± 0.01 mg/dL.

**Q.** What about the WBC ([8]; NOD/SCID mice, 10 mg kg^−1 thrice weekly × 4 weeks, mean±s.d., range 2.9–20.9) of the same compound?
**A.** Its WBC is 4.0±0.3 × 1000 per μl.

**Q.** And the ALT ([8]; NOD/SCID mice, 10 mg kg^−1 thrice weekly × 4 weeks, mean±s.d., range 17–77)?
**A.** The ALT was 46.2±10.2 U l^−1.

**Q.** What about the Alb ([8]; NOD/SCID mice, 10 mg kg^−1 thrice weekly × 4 weeks, mean±s.d., range 25–30) of the same compound?
**A.** The Alb was 36.5 ± 0.6 g/L.

**Q.** What about the HCT ([8]; NOD/SCID mice, 10 mg kg^−1 thrice weekly × 4 weeks, mean±s.d., range 34–53) of the same compound?
**A.** Its HCT is 46.2±7.5%.

**Q.** What about the ALP ([8]; NOD/SCID mice, 10 mg kg^−1 thrice weekly × 4 weeks, mean±s.d., range 35–96) of the same compound?
**A.** Its ALP is 96±18 U l^−1.

**Q.** And the PLT ([8]; NOD/SCID mice, 10 mg kg^−1 thrice weekly × 4 weeks, mean±s.d., range 685–1436)?
**A.** Its PLT is 786±180 × 1000 per μl.

**Q.** What about the “total white blood cells, neutrophils, platelet counts, haematocrit, serum albumin, alkaline phosphatase, ALT and creatinine compared with vehicle group” value ([8]; peripheral blood after the 28-day treatment) of the same compound?
**A.** The value was “no significant alterations”.

**Q.** What about the IC50 (PC14 cells, shp73) of the same compound?
**A.** Its IC50 is 0.318 µM.

**Q.** What about the “G1 cell cycle, range” value [9] of the same compound?
**A.** The value was 56–82%.

**Q.** What about the “G2/M phase, range” value [9] of the same compound?
**A.** The value was 2–20%.

**Q.** What about the “S phase, range” value [9] of the same compound?
**A.** The value was 8–20%.

**Q.** And the IC50 [10]?
**A.** Its IC50 is 0.197 µM.

**Q.** Which “reversibility of binding to CRM1” value (CRM1 [11]) does the source give for CCC(=C/[C@H](C)C/C=C/C(C)=C/[C@@H](C)C(=O)[C@@H](C)[C@H](O)[C@@H](C)C/C(C)=C/C(=O)O)/C=C/[C@@H]1OC(=O)C=C[C@@H]1C [LMB, Leptomycin B] here?
**A.** Its value is “not reversible”.

**Q.** Which IC50 ([3]; H1975 scramble, cisplatin 72 h, MTT) does the source give for N.N.[Cl][Pt][Cl] [cisplatin, reference compound] here?
**A.** Its IC50 is 8.1 µg/mL.

**Q.** And the IC50 [12]?
**A.** Its IC50 is 1.62 µg/mL.
